From ChEMBL document CHEMBL1629456, “ApoA-I mimetic peptides promote pre-β HDL formation in vivo causing remodeling of HDL and triglyceride accumulation at higher dose” (Bioorg Med Chem, 2010)
pEC50: −log10 of the molar value. Where a SMILES comes first, the peptide text is derived from it. [ ]: non-standard residue; d: D form. Gly(oct-7-en-1-yl) = C=CCCCCCC[C@H](N)C(=O)O; Ala(5-hexenyl) = C=CCCCCC[C@H](N)C(=O)O; Gly(octyl) = CCCCCCCC[C@H](N)C(=O)O

Target: Phospholipid-transporting ATPase ABCA1 (Mus musculus, UniProt P41233)
Sequence (P41233 whole entry): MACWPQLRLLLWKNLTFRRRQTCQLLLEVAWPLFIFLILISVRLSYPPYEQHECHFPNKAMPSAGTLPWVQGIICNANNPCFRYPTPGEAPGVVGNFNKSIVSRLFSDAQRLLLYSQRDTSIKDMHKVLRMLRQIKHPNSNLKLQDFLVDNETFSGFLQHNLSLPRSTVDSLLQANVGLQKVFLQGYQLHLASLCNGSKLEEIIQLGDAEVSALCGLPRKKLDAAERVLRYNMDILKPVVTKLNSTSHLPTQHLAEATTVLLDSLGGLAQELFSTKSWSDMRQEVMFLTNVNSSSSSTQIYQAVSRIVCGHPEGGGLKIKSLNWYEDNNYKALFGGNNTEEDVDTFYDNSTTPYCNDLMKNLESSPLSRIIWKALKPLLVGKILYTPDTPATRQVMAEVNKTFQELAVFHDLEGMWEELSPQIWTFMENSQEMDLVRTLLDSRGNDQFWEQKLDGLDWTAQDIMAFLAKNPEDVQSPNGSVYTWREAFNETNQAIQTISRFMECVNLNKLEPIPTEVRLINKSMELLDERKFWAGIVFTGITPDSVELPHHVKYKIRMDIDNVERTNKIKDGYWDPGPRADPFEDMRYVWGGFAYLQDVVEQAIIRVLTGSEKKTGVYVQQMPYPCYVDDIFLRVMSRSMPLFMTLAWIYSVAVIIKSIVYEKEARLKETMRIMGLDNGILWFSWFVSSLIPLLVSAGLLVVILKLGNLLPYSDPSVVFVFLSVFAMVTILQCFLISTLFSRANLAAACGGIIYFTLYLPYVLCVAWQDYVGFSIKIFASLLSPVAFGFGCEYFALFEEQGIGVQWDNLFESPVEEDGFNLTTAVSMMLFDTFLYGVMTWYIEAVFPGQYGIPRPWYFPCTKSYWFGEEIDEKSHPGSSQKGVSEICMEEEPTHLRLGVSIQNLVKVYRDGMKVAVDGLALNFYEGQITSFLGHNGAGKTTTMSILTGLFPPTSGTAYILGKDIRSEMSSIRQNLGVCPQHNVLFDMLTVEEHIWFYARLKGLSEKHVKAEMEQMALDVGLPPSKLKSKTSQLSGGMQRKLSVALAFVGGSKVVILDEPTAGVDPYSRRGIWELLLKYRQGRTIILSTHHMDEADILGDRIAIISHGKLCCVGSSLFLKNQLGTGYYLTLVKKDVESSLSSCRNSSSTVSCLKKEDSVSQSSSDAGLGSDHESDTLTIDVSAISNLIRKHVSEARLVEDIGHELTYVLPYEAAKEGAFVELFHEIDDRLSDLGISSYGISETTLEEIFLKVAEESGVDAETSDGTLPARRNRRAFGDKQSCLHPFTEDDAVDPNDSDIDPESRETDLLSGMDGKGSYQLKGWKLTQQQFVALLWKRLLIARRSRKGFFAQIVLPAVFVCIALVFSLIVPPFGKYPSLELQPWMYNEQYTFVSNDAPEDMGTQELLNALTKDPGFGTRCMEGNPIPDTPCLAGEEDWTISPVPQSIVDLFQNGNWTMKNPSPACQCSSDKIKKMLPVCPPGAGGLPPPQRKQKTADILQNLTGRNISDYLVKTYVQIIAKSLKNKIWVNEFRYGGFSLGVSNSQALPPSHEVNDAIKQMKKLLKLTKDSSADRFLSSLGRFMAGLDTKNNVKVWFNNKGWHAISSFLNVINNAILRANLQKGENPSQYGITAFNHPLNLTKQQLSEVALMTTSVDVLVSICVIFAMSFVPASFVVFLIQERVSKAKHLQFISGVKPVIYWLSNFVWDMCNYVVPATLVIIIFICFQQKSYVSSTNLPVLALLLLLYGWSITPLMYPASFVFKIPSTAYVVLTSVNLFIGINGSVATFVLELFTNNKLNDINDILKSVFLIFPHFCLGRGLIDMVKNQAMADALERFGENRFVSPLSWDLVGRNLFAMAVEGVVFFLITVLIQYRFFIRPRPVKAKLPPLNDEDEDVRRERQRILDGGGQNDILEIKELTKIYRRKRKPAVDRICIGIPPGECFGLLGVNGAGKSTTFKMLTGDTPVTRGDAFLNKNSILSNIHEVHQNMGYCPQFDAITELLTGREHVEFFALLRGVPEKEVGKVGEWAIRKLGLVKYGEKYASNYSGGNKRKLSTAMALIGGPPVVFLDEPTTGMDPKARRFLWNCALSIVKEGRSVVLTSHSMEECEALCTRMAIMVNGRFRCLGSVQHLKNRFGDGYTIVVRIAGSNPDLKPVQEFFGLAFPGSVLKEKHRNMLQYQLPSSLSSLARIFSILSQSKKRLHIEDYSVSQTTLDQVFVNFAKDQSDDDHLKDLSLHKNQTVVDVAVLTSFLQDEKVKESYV
Assay: Induction of ABCA1-mediated [3H]cholesterol efflux in mouse RAW 264.7 macrophages after 24 hrs
`CCCCCCCC[C@H](NC(=O)[C@H](CCC(=O)O)NC(=O)[C@H](CC(N)=O)NC(=O)[C@H](CC(C)C)NC(=O)[C@H](CCCCN)NC(=O)[C@H](CCC(=O)O)NC(=O)[C@H](CCCN=C(N)N)NC(=O)[C@H](Cc1ccccc1)NC(=O)[C@H](CCC(=O)O)NC(=O)[C@H](CC(=O)O)NC(=O)[C@H](CC(C)C)NC(=O)[C@@H](NC(=O)[C@@H]1CCCN1C(C)=O)C(C)C)C(=O)N[C@@H](CC(C)C)C(=O)N[C@@H](CCC(=O)O)C(=O)N[C@@H](C)C(=O)N[C@@H](CC(C)C)C(=O)N[C@@H](CCCCN)C(=O)N[C@@H](CCC(N)=O)C(=O)N[C@@H](CCCCN)C(=O)N[C@@H](CC(C)C)C(=O)N[C@@H](CCCCN)C(N)=O` (Ac-PVLDEFREKLNE[Gly(octyl)]LEALKQKLK-NH2) gave a pEC50 of 6.15. In the case of `C=CCCCCC[C@H](NC(=O)[C@H](CCC(N)=O)NC(=O)[C@H](CCCCN)NC(=O)[C@H](CC(C)C)NC(=O)[C@H](C)NC(=O)[C@H](CCC(=O)O)NC(=O)[C@H](CC(C)C)NC(=O)[C@H](CCCCCC=C)NC(=O)[C@H](CCC(=O)O)NC(=O)[C@H](CC(N)=O)NC(=O)[C@H](CC(C)C)NC(=O)[C@H](CCCCN)NC(=O)[C@H](CCC(=O)O)NC(=O)[C@H](CCCNC(=N)N)NC(=O)[C@H](CCCCCC=C)NC(=O)[C@H](CCC(=O)O)NC(=O)[C@H](CC(=O)O)NC(=O)[C@H](CC(C)C)NC(=O)[C@@H](NC(=O)[C@@H]1CCCN1C(C)=O)C(C)C)C(=O)N[C@@H](CC(C)C)C(=O)N[C@@H](CCCCN)C(N)=O` (Ac-PVLDE[Ala(5-hexenyl)]REKLNE[Ala(5-hexenyl)]LEALKQ[Ala(5-hexenyl)]LK-NH2), the pEC50 was 5.74. With `C=CCCCCCC[C@H](NC(=O)[C@H](CCC(=O)O)NC(=O)[C@H](CC(N)=O)NC(=O)[C@H](CC(C)C)NC(=O)[C@H](CCCCN)NC(=O)[C@H](CCC(=O)O)NC(=O)[C@H](CCCN=C(N)N)NC(=O)[C@H](CCCCCCC=C)NC(=O)[C@H](CCC(=O)O)NC(=O)[C@H](CC(=O)O)NC(=O)[C@H](CC(C)C)NC(=O)[C@@H](NC(=O)[C@@H]1CCCN1C(C)=O)C(C)C)C(=O)N[C@@H](CC(C)C)C(=O)N[C@@H](CCC(=O)O)C(=O)N[C@@H](C)C(=O)N[C@@H](CC(C)C)C(=O)N[C@@H](CCCCN)C(=O)N[C@@H](CCC(N)=O)C(=O)N[C@@H](CCCCN)C(=O)N[C@@H](CC(C)C)C(=O)N[C@@H](CCCCN)C(N)=O` (Ac-PVLDE[Gly(oct-7-en-1-yl)]REKLNE[Gly(oct-7-en-1-yl)]LEALKQKLK-NH2) the pEC50 was 6.40. `CCCCCCCC[C@H](NC(=O)[C@H](CCC(=O)O)NC(=O)[C@H](CC(N)=O)NC(=O)[C@H](CC(C)C)NC(=O)[C@H](CCCCN)NC(=O)[C@H](CCC(=O)O)NC(=O)[C@H](CCCNC(=N)N)NC(=O)[C@H](CCCCCCCC)NC(=O)[C@H](CCC(=O)O)NC(=O)[C@H](CC(=O)O)NC(=O)[C@H](CC(C)C)NC(=O)[C@@H](NC(=O)[C@@H]1CCCN1C(C)=O)C(C)C)C(=O)N[C@@H](CC(C)C)C(=O)N[C@@H](CCC(=O)O)C(=O)N[C@@H](C)C(=O)N[C@@H](CC(C)C)C(=O)N[C@@H](CCCCN)C(=O)N[C@@H](CCC(N)=O)C(=O)N[C@@H](CCCCN)C(=O)N[C@@H](CC(C)C)C(=O)N[C@@H](CCCCN)C(N)=O` (Ac-PVLDE[Gly(octyl)]REKLNE[Gly(octyl)]LEALKQKLK-NH2) showed a pEC50 of 6.22. Work on `C=CCCCCC[C@H](NC(=O)[C@H](CCC(=O)O)NC(=O)[C@H](CC(N)=O)NC(=O)[C@H](CC(C)C)NC(=O)[C@H](CCCCN)NC(=O)[C@H](CCC(=O)O)NC(=O)[C@H](CCCN=C(N)N)NC(=O)[C@H](Cc1ccccc1)NC(=O)[C@H](CCC(=O)O)NC(=O)[C@H](CC(=O)O)NC(=O)[C@H](CC(C)C)NC(=O)[C@H](CCCCCC=C)NC(=O)[C@@H]1CCCN1C(C)=O)C(=O)N[C@@H](CC(C)C)C(=O)N[C@@H](CCC(=O)O)C(=O)N[C@@H](C)C(=O)N[C@@H](CC(C)C)C(=O)N[C@@H](CCCCN)C(=O)N[C@@H](CCC(N)=O)C(=O)N[C@@H](CCCCN)C(=O)N[C@@H](CC(C)C)C(=O)N[C@@H](CCCCN)C(N)=O` (Ac-P[Ala(5-hexenyl)]LDEFREKLNE[Ala(5-hexenyl)]LEALKQKLK-NH2) yielded a pEC50 of 6.40. `C=CCCCCC[C@H](NC(=O)[C@H](CCC(N)=O)NC(=O)[C@H](CCCCN)NC(=O)[C@H](CC(C)C)NC(=O)[C@H](C)NC(=O)[C@H](CCC(=O)O)NC(=O)[C@H](CC(C)C)NC(=O)[C@H](CCCCCC=C)NC(=O)[C@H](CCC(=O)O)NC(=O)[C@H](CC(N)=O)NC(=O)[C@H](CC(C)C)NC(=O)[C@H](CCCCN)NC(=O)[C@H](CCC(=O)O)NC(=O)[C@H](CCCN=C(N)N)NC(=O)[C@H](Cc1ccccc1)NC(=O)[C@H](CCC(=O)O)NC(=O)[C@H](CC(=O)O)NC(=O)[C@H](CC(C)C)NC(=O)[C@H](CCCCCC=C)NC(=O)[C@@H]1CCCN1C(C)=O)C(=O)N[C@@H](CC(C)C)C(=O)N[C@@H](CCCCN)C(N)=O` (Ac-P[Ala(5-hexenyl)]LDEFREKLNE[Ala(5-hexenyl)]LEALKQ[Ala(5-hexenyl)]LK-NH2) showed a pEC50 of 5.30.

Tested on: not listed separately
Assay: Plasma concentration in C57/BL6 mouse at 60 mg/kg, sc after 3 hrs
Format: ADME, organism-based, C57Bl/6
Design: dose 60 mg/kg, route subcutaneous
How it was run: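 Male C57Bl/6 mice were dosed subcutaneously with peptide in 50 mM mannitol/PBS. Serum was taken by cardiac puncture, and peptide was measured by LC–MS/MS after acetonitrile protein precipitation.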
`CCCCCCCC[C@H](NC(=O)[C@H](CCC(=O)O)NC(=O)[C@H](CC(N)=O)NC(=O)[C@H](CC(C)C)NC(=O)[C@H](CCCCN)NC(=O)[C@H](CCC(=O)O)NC(=O)[C@H](CCCN=C(N)N)NC(=O)[C@H](Cc1ccccc1)NC(=O)[C@H](CCC(=O)O)NC(=O)[C@H](CC(=O)O)NC(=O)[C@H](CC(C)C)NC(=O)[C@@H](NC(=O)[C@@H]1CCCN1C(C)=O)C(C)C)C(=O)N[C@@H](CC(C)C)C(=O)N[C@@H](CCC(=O)O)C(=O)N[C@@H](C)C(=O)N[C@@H](CC(C)C)C(=O)N[C@@H](CCCCN)C(=O)N[C@@H](CCC(N)=O)C(=O)N[C@@H](CCCCN)C(=O)N[C@@H](CC(C)C)C(=O)N[C@@H](CCCCN)C(N)=O` (Ac-PVLDEFREKLNE[Gly(octyl)]LEALKQKLK-NH2) gave a concentration at 3 h of 188 µM.
